In ChEMBL document CHEMBL5724801, “EUbOPEN Chemogenomics Library - Multiplex” (2024):
“And” between values parts separate entries of the source, which are not always exact repeats. Equal entries are not always repeated.

Test system: Fibroblast
Test: Multiplex assay against human fibroblast
Format: toxicity, cell-based
How it was run: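 Compound was added to live cells that had been stained at seeding with Hoechst33342, BioTracker Green Microtubule Cytoskeleton Dye, MitoTracker Red and Annexin V Alexa Fluor 680, and imaging followed on a CQ1 microscope at 37°C and 5% CO2. CellPathfinder machine-learning gating divided cells into Hoechst high-intensity objects or normal cells, normal cells into healthy, pyknosed or fragmented nuclei, and pyknosed cells into mitotic or apoptotic. Tubulin, mitochondrial-mass and membrane-permeability phenotypes are per cents of healthy-nucleus cells.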

[1] = 12 h, 1 µM, compound concentration 1 uM
[2] = 12 h, 10 µM, compound concentration 10 uM
[3] = 24 h, 1 µM, compound concentration 1 uM
[4] = 24 h, 10 µM, compound concentration 10 uM
[5] = 48 h, 1 µM, compound concentration 1 uM
[6] = 48 h, 10 µM, compound concentration 10 uM

Cc1cc(NC(=O)NCCN2CCC(O)(Cc3ccccc3)CC2)c2ccccc2n1 [PALOSURAN]
Population Apoptotic (%) [1]: 37% and 40%
Population Fragmented Nuclei (%) [1]: 10% and 26%
Population Healthy Nuclei (%) [1]: 77% and 44%
Population Hoechst High Intensity Objects (%) [1]: 2% and 9%
Population Membrane Permeable-Phenotype (%) [1]: 3% and 1%
Population Mitotic Cells (%) [1]: 62% and 59%
Population Normal (%) [1]: 97% and 90%
Population Pyknosed Nuclei (%) [1]: 12% and 28%
Population Tubulin-Different-Phenotype (%) [1]: 19% and 46%
Total Cell Count [1]: 133 and 143
Population Apoptotic (%) [2]: 40% and 41%
Population Fragmented Nuclei (%) [2]: 14% and 28%
Population Healthy Nuclei (%) [2]: 69% and 49%
Population Hoechst High Intensity Objects (%) [2]: 1% and 6%
Population Membrane Permeable-Phenotype (%) [2]: 0% and 3%
Population Mitochondria Different-Phenotype (%) [2]: 13% and 3%
Population Mitotic Cells (%) [2]: 59% and 58%
Population Normal (%) [2]: 98% and 93%
Population Pyknosed Nuclei (%) [2]: 15% and 22%
Population Tubulin-Different-Phenotype (%) [2]: 37% and 51%
Total Cell Count [2]: 178 and 113
Population Apoptotic (%) [3]: 53% and 40%
Population Fragmented Nuclei (%) [3]: 15% and 27%
Population Healthy Nuclei (%) [3]: 73% and 50%
Population Hoechst High Intensity Objects (%) [3]: 2% and 6%
Population Mitochondria Different-Phenotype (%) [3]: 0% and 21%
Population Mitotic Cells (%) [3]: 46% and 60%
Population Normal (%) [3]: 97% and 93%
Population Pyknosed Nuclei (%) [3]: 10% and 22%
Total Cell Count [3]: 129 and 119
Population Apoptotic (%) [4]: 42% and 60%
Population Fragmented Nuclei (%) [4]: 14% and 30%
Population Healthy Nuclei (%) [4]: 77% and 47%
Population Hoechst High Intensity Objects (%) [4]: 1% and 3%
Population Membrane Permeable-Phenotype (%) [4]: 0% and 3%
Population Mitochondria Different-Phenotype (%) [4]: 8% and 1%
Population Mitotic Cells (%) [4]: 57% and 40%
Population Normal (%) [4]: 98% and 96%
Population Pyknosed Nuclei (%) [4]: 8% and 22%
Population Tubulin-Different-Phenotype (%) [4]: 37% and 48%
Total Cell Count [4]: 178 and 117
Population Apoptotic (%) [5]: 50% and 61%
Population Fragmented Nuclei (%) [5]: 16% and 42%
Population Healthy Nuclei (%) [5]: 72% and 44%
Population Hoechst High Intensity Objects (%) [5]: 3% and 7%
Population Membrane Permeable-Phenotype (%) [5]: 0% and 14%
Population Mitotic Cells (%) [5]: 50% and 38%
Population Normal (%) [5]: 96% and 92%
Population Pyknosed Nuclei (%) [5]: 11% and 13%
Total Cell Count [5]: 126 and 149
Population Apoptotic (%) [6]: 55% and 61%
Population Fragmented Nuclei (%) [6]: 19% and 38%
Population Healthy Nuclei (%) [6]: 69% and 44%
Population Hoechst High Intensity Objects (%) [6]: 5% and 2%
Population Membrane Permeable-Phenotype (%) [6]: 0% and 2%
Population Mitochondria Different-Phenotype (%) [6]: 10% and 6%
Population Mitotic Cells (%) [6]: 44% and 38%
Population Normal (%) [6]: 94% and 97%
Population Pyknosed Nuclei (%) [6]: 10% and 16%
Population Tubulin-Different-Phenotype (%) [6]: 36% and 61%
Total Cell Count [6]: 186 and 112

C[C@H](NC(=O)c1c(C(F)F)nn(C)c1Oc1cccc(C(F)(F)F)c1)c1ccc(C(=O)O)cc1 [PALUPIPRANT]
Population Apoptotic (%) [1]: 26% and 24%
Population Fragmented Nuclei (%) [1]: 29% and 23%
Population Healthy Nuclei (%) [1]: 57% and 52%
Population Hoechst High Intensity Objects (%) [1]: 5% and 6%
Population Membrane Permeable-Phenotype (%) [1]: 0% and 11%
Population Mitochondria Different-Phenotype (%) [1]: 4% and 6%
Population Mitotic Cells (%) [1]: 73% and 75%
Population Normal (%) [1]: 94% and 93%
Population Pyknosed Nuclei (%) [1]: 12% and 23%
Population Tubulin-Different-Phenotype (%) [1]: 23% and 55%
Total Cell Count [1]: 187 and 148
Population Apoptotic (%) [2]: 45% and 35%
Population Healthy Nuclei (%) [2]: 70% and 35%
Population Mitochondria Different-Phenotype (%) [2]: 6% and 13%
Population Mitotic Cells (%) [2]: 55% and 64%
Population Normal (%) [2]: 97% and 85%
Population Pyknosed Nuclei (%) [2]: 16% and 22%
Population Tubulin-Different-Phenotype (%) [2]: 45% and 60%
Total Cell Count [2]: 126 and 149
Population Apoptotic (%) [3]: 40% and 42%
Population Fragmented Nuclei (%) [3]: 32% and 26%
Population Healthy Nuclei (%) [3]: 58% and 53%
Population Hoechst High Intensity Objects (%) [3]: 5% and 7%
Population Membrane Permeable-Phenotype (%) [3]: 1% and 8%
Population Mitochondria Different-Phenotype (%) [3]: 4% and 5%
Population Mitotic Cells (%) [3]: 60% and 57%
Population Normal (%) [3]: 94% and 92%
Population Pyknosed Nuclei (%) [3]: 8% and 20%
Total Cell Count [3]: 178 and 141
Population Apoptotic (%) [4]: 60% and 38%
Population Fragmented Nuclei (%) [4]: 18% and 40%
Population Healthy Nuclei (%) [4]: 62% and 42%
Population Hoechst High Intensity Objects (%) [4]: 5% and 10%
Population Mitochondria Different-Phenotype (%) [4]: 7% and 3%
Population Mitotic Cells (%) [4]: 39% and 61%
Population Normal (%) [4]: 94% and 89%
Population Pyknosed Nuclei (%) [4]: 18% and 17%
Population Tubulin-Different-Phenotype (%) [4]: 35% and 51%
Total Cell Count [4]: 131 and 138
Population Apoptotic (%) [5]: 53%
Population Fragmented Nuclei (%) [5]: 34% and 30%
Population Healthy Nuclei (%) [5]: 57% and 50%
Population Hoechst High Intensity Objects (%) [5]: 11% and 3%
Population Membrane Permeable-Phenotype (%) [5]: 0% and 4%
Population Mitochondria Different-Phenotype (%) [5]: 4%
Population Mitotic Cells (%) [5]: 46%
Population Normal (%) [5]: 88% and 96%
Population Pyknosed Nuclei (%) [5]: 7% and 19%
Population Tubulin-Different-Phenotype (%) [5]: 29% and 53%
Total Cell Count [5]: 184 and 147
Population Apoptotic (%) [6]: 73% and 60%
Population Fragmented Nuclei (%) [6]: 20% and 45%
Population Healthy Nuclei (%) [6]: 60% and 45%
Population Hoechst High Intensity Objects (%) [6]: 4% and 13%
Population Membrane Permeable-Phenotype (%) [6]: 1% and 10%
Population Mitochondria Different-Phenotype (%) [6]: 8% and 6%
Population Mitotic Cells (%) [6]: 26% and 40%
Population Normal (%) [6]: 95% and 86%
Population Pyknosed Nuclei (%) [6]: 18% and 9%
Population Tubulin-Different-Phenotype (%) [6]: 46% and 50%
Total Cell Count [6]: 130 and 122
